# Measured values of several laboratories.
# Each line is one published result; the experiments were not run side by side.
Structure (SMILES),tested on,test,system,setting,endpoint,value
[NH2][Pt]([NH2])([Cl])[Cl],HCC4006,"cell growth or viability, MTT",,48 h,IC50,182 µM
CC(C)(C#Cc1ccc(-c2ccc(Cl)c3c(NS(C)(=O)=O)nn(CC(F)(F)F)c23)c([C@H](CC2CCCCC2)NC(=O)Cn2nc(C(F)(F)F)c3c2C(F)(F)[C@H]2C[C@@H]32)n1)S(C)(=O)=O,Human immunodeficiency virus 1,"viral replication, inhibitor",,,EC50,0.0007 µM
C=CCCCNc1c2c([nH]c(=O)c1C(=O)OCC)CCC2,Human immunodeficiency virus 1,"viral replication, inhibitor",IIIB,72 h,EC50,45.4 µM
CO[C@H]1/C=C/O[C@@]2(C)Oc3c(C)c(O)c4c(O)c(c(/C=N/N5CCN(C)CC5)c(O)c4c3C2=O)NC(=O)/C(C)=C\C=C\[C@H](C)[C@H](O)[C@@H](C)[C@@H](O)[C@@H](C)[C@H](OC(C)=O)[C@@H]1C,Mycobacterium marinum,microbial growth,,,MIC90,10 µM
CC(C)(C#Cc1ccc(-c2ccc(Cl)c3c(NS(C)(=O)=O)nn(CC(F)(F)F)c23)c([C@@H](CC2CC2)NC(=O)Cn2nc(C(F)(F)F)c3c2C(F)(F)[C@@H]2C[C@H]32)n1)S(C)(=O)=O,Human immunodeficiency virus 1,"viral replication, inhibitor",,,EC50,0.0038 µM
CC(=O)ON=C1C=CC(=C(C#N)c2ccccc2)C=C1,HDF-1,"cell growth or viability, MTT",,72 h,IC50,24 mg/L
CCCNc1c2c([nH]c(=O)c1C(=O)OCC)CCC2,Human immunodeficiency virus 1,"viral replication, inhibitor",IIIB,72 h,EC50,30.6 µM
CC(C)(C#Cc1ccc(-c2ccc(Cl)c3c(NS(C)(=O)=O)nn(CC(F)(F)F)c23)c([C@@H](CC2CCCC2)NC(=O)Cn2nc(C(F)(F)F)c3c2C(F)(F)[C@H]2C[C@@H]32)n1)S(C)(=O)=O,Human immunodeficiency virus 1,"viral replication, inhibitor",,,EC50,0.0123 µM
O=c1[nH]ncc(NN=Cc2cn(-c3ccccc3)nc2-c2ccccc2)c1Cl,CCRF-CEM,cell growth or viability,,48 h,CC50,4.78 µM
Cc1cc(/C=C/C#N)cc(C)c1Nc1ccnc(Nc2ccc(C#N)cc2)n1,Human immunodeficiency virus 1,"viral replication, inhibitor","TZM-bl, IIIB",48 h,EC50,0.00089 µM
CCOC(=O)c1c(NCCCN)c2c([nH]c1=O)CCC2,Human immunodeficiency virus 1,"viral replication, inhibitor",IIIB,72 h,EC50,> 100 µM
Cc1nc(Nc2ncc(C(=O)Nc3c(C)cccc3Cl)s2)cc(N2CC[C@H](O)C2)n1,CCRF-CEM,"cell growth or viability, ATP luminescence",,72 h,IC50,> 10 µM
C=CCNc1c2c([nH]c(=O)c1C(=O)OCC)CCC2,Human immunodeficiency virus 1,"viral replication, inhibitor",IIIB,72 h,EC50,> 100 µM
O=[N+]([O-])c1cn2c(n1)OC[C@@H](OCc1ccc(OC(F)(F)F)cc1)C2,Mycobacterium marinum,microbial growth,,,MIC90,50 µM
